Results published in ChEMBL document CHEMBL1799940, “Isolation and synthesis of antiproliferative eupolauridine alkaloids of Ambavia gerrardii from the Madagascar Dry Forest” (J Nat Prod, 2011).

What was measured:
NCI-H460 = assay: Antiproliferative activity against human H460 cells after 96 hrs by Cell Titre-Glo luminescent assay; format: functional, cell-based; settings: NCI-H460, 96 h
A2780 = assay: Antiproliferative activity against human A2780 cells after 2 days by Alamar Blue assay; format: functional, cell-based; settings: A2780, 48 h
Outline: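 Drug-sensitive human ovarian cancer cell line; samples delivered in 1 μL of 100% DMSO per well rather than 20 μL of 1:1 DMSO–H2O. Otherwise run by a previously reported protocol.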

Row | SMILES | IC50 (NCI-H460) [µM] | IC50 (A2780) [µM]
1 | COc1cccc2c1-c1nccc3ccnc(c13)C2=O | 0.57 | 10.3
2 | COc1ccc2c(c1)-c1nccc3cc[n+]([O-])c-2c13 | > 100 | 50.3
3 | O=C1c2ccccc2-c2nccc3ccnc1c23 [SAMPANGINE] | 0.58 | 0.6
4 | COc1ccc2c(c1)-c1c3c-2nccc3cc[n+]1[O-] | > 10 | 54.3
5 | c1ccc2c(c1)-c1nccc3ccnc-2c13 [EUPOLAURIDINE] | > 100 | 35.7
6 | Oc1ccc2c(c1)-c1nccc3ccnc-2c13 | > 10 | 12.7
7 | [O-][n+]1ccc2ccnc3c2c1-c1ccccc1-3 | 1.77 | 3.5
8 | COc1ccc2c(c1)-c1nccc3ccnc-2c13 | > 10 | 11.1
